# According to ChEMBL document CHEMBL2311435, “Development of 18F-labeled picolinamide probes for PET imaging of malignant melanoma” (J Med Chem, 2013):
# Key:
# Liver [1] = test: Biodistribution in liver of C57BL/6 mouse xenografted with mouse B16F10 cells at 3.7 MBq, iv after 2 hrs by gamma-scintillation counting analysis; format: ADME, organism-based, B16-F10; details: in vivo
# How it was run: (§1)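 1.0 × 10^6 B16F10 cells in PBS injected subcutaneously into the right shoulder of C57BL/6 mice, grown to 0.5 cm (~10 day). Tail-vein injection of about 3.7 MBq (100 μCi) 18F probe in PBS (0.1 M, pH 7.4). Killed at 1.0 or 2.0 h p.i. (n = 4 per group). Tissues excised, weighed and gamma-counted; uptake expressed as %ID/g, mean ± SD.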
# Bone [2] = test: Biodistribution in bone of C57BL/6 mouse xenografted with mouse B16F10 cells at 3.7 MBq, iv after 2 hrs by gamma-scintillation counting analysis; format: ADME, organism-based, Bone element, B16-F10; details: in vivo; how it was run: as §1
# Intestine [3] = test: Biodistribution in intestine of C57BL/6 mouse xenografted with mouse B16F10 cells at 3.7 MBq, iv after 1 hr by gamma-scintillation counting analysis; format: ADME, organism-based, B16-F10; details: in vivo; how it was run: as §1
# Nucleic Acid [4] = test: Ratio of drug uptake in tumor to blood of C57BL/6 mouse xenografted with mouse B16F10 cells at 3.7 MBq, iv after 2 hrs by gamma-scintillation counting analysis; format: ADME, organism-based, B16-F10; details: tumour
# How it was run: (§2)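 Same subcutaneous B16F10 model and tail-vein dose of about 3.7 MBq (100 μCi), n = 4 per group. Dissection at 1 or 2 h p.i. Gamma-counter %ID/g of tumor divided by that of blood, lung, liver or muscle, given as mean ± SD.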
# Nucleic Acid [5] = test: Ratio of drug uptake in tumor to muscle of C57BL/6 mouse xenografted with mouse B16F10 cells at 3.7 MBq, iv after 2 hrs by gamma-scintillation counting analysis; format: ADME, organism-based, B16-F10; details: in vivo; how it was run: as §2
# Spleen [6] = test: Biodistribution in spleen of C57BL/6 mouse xenografted with mouse B16F10 cells at 3.7 MBq, iv after 2 hrs by gamma-scintillation counting analysis; format: ADME, organism-based, B16-F10; details: in vivo; how it was run: as §1
# Intestine [7] = test: Biodistribution in intestine of C57BL/6 mouse xenografted with mouse B16F10 cells at 3.7 MBq, iv after 2 hrs by gamma-scintillation counting analysis; format: ADME, organism-based, B16-F10; details: in vivo; how it was run: as §1
# Mus musculus [8] = test: Biodistribution in tumor of C57BL/6 mouse xenografted with mouse B16F10 cells at 3.7 MBq, iv after 2 hrs by gamma-scintillation counting analysis; format: ADME, organism-based, Neoplasm, B16-F10; details: in vivo; how it was run: as §1
# Mus musculus [9] = test: Biodistribution in eye of C57BL/6 mouse xenografted with mouse B16F10 cells at 3.7 MBq, iv after 2 hrs by gamma-scintillation counting analysis; format: ADME, organism-based, B16-F10; details: in vivo; how it was run: as §1
# Blood [10] = test: Biodistribution in blood of C57BL/6 mouse xenografted with mouse B16F10 cells at 3.7 MBq, iv after 1 hr by gamma-scintillation counting analysis; format: ADME, organism-based, B16-F10; details: in vivo; how it was run: as §1
# Kidney [11] = test: Biodistribution in kidney of C57BL/6 mouse xenografted with mouse B16F10 cells at 3.7 MBq, iv after 2 hrs by gamma-scintillation counting analysis; format: ADME, organism-based, B16-F10; details: in vivo; how it was run: as §1
# Stomach [12] = test: Biodistribution in stomach of C57BL/6 mouse xenografted with mouse B16F10 cells at 3.7 MBq, iv after 2 hrs by gamma-scintillation counting analysis; format: ADME, organism-based, B16-F10; details: in vivo; how it was run: as §1
# Heart [13] = test: Biodistribution in heart of C57BL/6 mouse xenografted with mouse B16F10 cells at 3.7 MBq, iv after 1 hr by gamma-scintillation counting analysis; format: ADME, organism-based, B16-F10; details: in vivo; how it was run: as §1
# Blood [14] = test: Biodistribution in blood of C57BL/6 mouse xenografted with mouse B16F10 cells at 3.7 MBq, iv after 2 hrs by gamma-scintillation counting analysis; format: ADME, organism-based, B16-F10; details: in vivo; how it was run: as §1
# Nucleic Acid [15] = test: Ratio of drug uptake in tumor to liver of C57BL/6 mouse xenografted with mouse B16F10 cells at 3.7 MBq, iv after 1 hr by gamma-scintillation counting analysis; format: ADME, organism-based, B16-F10; details: in vivo; how it was run: as §2
# Pancreas [16] = test: Biodistribution in pancreas of C57BL/6 mouse xenografted with mouse B16F10 cells at 3.7 MBq, iv after 2 hrs by gamma-scintillation counting analysis; format: ADME, organism-based, B16-F10; details: in vivo; how it was run: as §1
# Muscle tissue [17] = test: Biodistribution in muscle of C57BL/6 mouse xenografted with mouse B16F10 cells at 3.7 MBq, iv after 2 hrs by gamma-scintillation counting analysis; format: ADME, organism-based, B16-F10; details: in vivo; how it was run: as §1
# Mus musculus [18] = test: Biodistribution in tumor of C57BL/6 mouse xenografted with mouse B16F10 cells at 3.7 MBq, iv after 1 hr by gamma-scintillation counting analysis; format: ADME, organism-based, Neoplasm, B16-F10; details: in vivo; how it was run: as §1
# Brain [19] = test: Biodistribution in brain of C57BL/6 mouse xenografted with mouse B16F10 cells at 3.7 MBq, iv after 2 hrs by gamma-scintillation counting analysis; format: ADME, organism-based, B16-F10; details: in vivo; how it was run: as §1
# Zone of skin [20] = test: Biodistribution in skin of C57BL/6 mouse xenografted with mouse B16F10 cells at 3.7 MBq, iv after 1 hr by gamma-scintillation counting analysis; format: ADME, organism-based, B16-F10; details: in vivo; how it was run: as §1
# Pancreas [21] = test: Biodistribution in pancreas of C57BL/6 mouse xenografted with mouse B16F10 cells at 3.7 MBq, iv after 1 hr by gamma-scintillation counting analysis; format: ADME, organism-based, B16-F10; details: in vivo; how it was run: as §1
# Spleen [22] = test: Biodistribution in spleen of C57BL/6 mouse xenografted with mouse B16F10 cells at 3.7 MBq, iv after 1 hr by gamma-scintillation counting analysis; format: ADME, organism-based, B16-F10; details: in vivo; how it was run: as §1
# Stomach [23] = test: Biodistribution in stomach of C57BL/6 mouse xenografted with mouse B16F10 cells at 3.7 MBq, iv after 1 hr by gamma-scintillation counting analysis; format: ADME, organism-based, B16-F10; details: in vivo; how it was run: as §1
# Brain [24] = test: Biodistribution in brain of C57BL/6 mouse xenografted with mouse B16F10 cells at 3.7 MBq, iv after 1 hr by gamma-scintillation counting analysis; format: ADME, organism-based, B16-F10; details: in vivo; how it was run: as §1
# Nucleic Acid [25] = test: Ratio of drug uptake in tumor to blood of C57BL/6 mouse xenografted with mouse B16F10 cells at 3.7 MBq, iv after 1 hr by gamma-scintillation counting analysis; format: ADME, organism-based, B16-F10; details: tumour; how it was run: as §2
# Liver [26] = test: Biodistribution in liver of C57BL/6 mouse xenografted with mouse B16F10 cells at 3.7 MBq, iv after 1 hr by gamma-scintillation counting analysis; format: ADME, organism-based, B16-F10; details: in vivo; how it was run: as §1
# [27] = Drug uptake in tumor of C57BL/6 mouse xenografted with mouse B16F10 cells at 3.7 MBq, iv after 1 hr by PET imaging analysis; format: ADME, organism-based, Neoplasm, B16-F10; details: in vivo
# How it was run: (§3)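 Static small-animal PET at 0.5, 1 and 2 h after tail-vein injection of ~3.7 MBq (100 μCi) into B16F10-bearing C57BL/6 mice (n = 4 per probe). Isoflurane anesthesia, 5% induction and 2% maintenance in O2. Decay-corrected images. ROI-derived %ID/g assumes 1 g/ml density, without attenuation correction. Mean ± SD.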
# Nucleic Acid [28] = test: Ratio of drug uptake in tumor to lungs of C57BL/6 mouse xenografted with mouse B16F10 cells at 3.7 MBq, iv after 2 hrs by gamma-scintillation counting analysis; format: ADME, organism-based, B16-F10; details: in vivo; how it was run: as §2
# Mus musculus [29] = test: Biodistribution in lungs of C57BL/6 mouse xenografted with mouse B16F10 cells at 3.7 MBq, iv after 2 hrs by gamma-scintillation counting analysis; format: ADME, organism-based, Lung, B16-F10; details: in vivo; how it was run: as §1
# Nucleic Acid [30] = test: Ratio of drug uptake in tumor to liver of C57BL/6 mouse xenografted with mouse B16F10 cells at 3.7 MBq, iv after 2 hrs by gamma-scintillation counting analysis; format: ADME, organism-based, B16-F10; details: in vivo; how it was run: as §2
# Muscle tissue [31] = test: Biodistribution in muscle of C57BL/6 mouse xenografted with mouse B16F10 cells at 3.7 MBq, iv after 1 hr by gamma-scintillation counting analysis; format: ADME, organism-based, B16-F10; details: in vivo; how it was run: as §1
# Zone of skin [32] = test: Biodistribution in skin of C57BL/6 mouse xenografted with mouse B16F10 cells at 3.7 MBq, iv after 2 hrs by gamma-scintillation counting analysis; format: ADME, organism-based, B16-F10; details: in vivo; how it was run: as §1
# Mus musculus [33] = test: Biodistribution in lungs of C57BL/6 mouse xenografted with mouse B16F10 cells at 3.7 MBq, iv after 1 hr by gamma-scintillation counting analysis; format: ADME, organism-based, Lung, B16-F10; details: in vivo; how it was run: as §1
# Heart [34] = test: Biodistribution in heart of C57BL/6 mouse xenografted with mouse B16F10 cells at 3.7 MBq, iv after 2 hrs by gamma-scintillation counting analysis; format: ADME, organism-based, B16-F10; details: in vivo; how it was run: as §1
# Nucleic Acid [35] = test: Ratio of drug uptake in tumor to lungs of C57BL/6 mouse xenografted with mouse B16F10 cells at 3.7 MBq, iv after 1 hr by gamma-scintillation counting analysis; format: ADME, organism-based, B16-F10; details: in vivo; how it was run: as §2
# [36] = Drug uptake in tumor of C57BL/6 mouse xenografted with mouse B16F10 cells at 3.7 MBq, iv after 2 hrs by PET imaging analysis; format: ADME, organism-based, Neoplasm, B16-F10; details: in vivo; how it was run: as §3
# Kidney [37] = test: Biodistribution in kidney of C57BL/6 mouse xenografted with mouse B16F10 cells at 3.7 MBq, iv after 1 hr by gamma-scintillation counting analysis; format: ADME, organism-based, B16-F10; details: in vivo; how it was run: as §1
# [38] = Drug uptake in tumor of C57BL/6 mouse xenografted with mouse B16F10 cells at 3.7 MBq, iv after 0.5 hrs by PET imaging analysis; format: ADME, organism-based, Neoplasm, B16-F10; details: in vivo; how it was run: as §3
# Nucleic Acid [39] = test: Ratio of drug uptake in tumor to muscle of C57BL/6 mouse xenografted with mouse B16F10 cells at 3.7 MBq, iv after 1 hr by gamma-scintillation counting analysis; format: ADME, organism-based, B16-F10; details: in vivo; how it was run: as §2
# Mus musculus [40] = test: Biodistribution in eye of C57BL/6 mouse xenografted with mouse B16F10 cells at 3.7 MBq, iv after 1 hr by gamma-scintillation counting analysis; format: ADME, organism-based, B16-F10; details: in vivo; how it was run: as §1
# Bone [41] = test: Biodistribution in bone of C57BL/6 mouse xenografted with mouse B16F10 cells at 3.7 MBq, iv after 1 hr by gamma-scintillation counting analysis; format: ADME, organism-based, Bone element, B16-F10; details: in vivo; how it was run: as §1
compound,measurement,setting,value
CCN(CC)CCNC(=O)c1ccc([18F])nc1,Drug uptake,Liver [1],1.07 % ID/g
same,Drug uptake,Bone [2],2.12 % ID/g
same,Drug uptake,Intestine [3],3.46 % ID/g
same,Ratio,Nucleic Acid [4],39.2
same,Ratio,Nucleic Acid [5],15.22
same,Drug uptake,Spleen [6],0.56 % ID/g
same,Drug uptake,Intestine [7],0.89 % ID/g
same,Drug uptake,Mus musculus [8],9.29 % ID/g
same,Drug uptake,Mus musculus [9],32.23 % ID/g
same,Drug uptake,Blood [10],0.46 % ID/g
same,Drug uptake,Kidney [11],1.2 % ID/g
same,Drug uptake,Stomach [12],2.27 % ID/g
same,Drug uptake,Heart [13],1.54 % ID/g
same,Drug uptake,Blood [14],0.2 % ID/g
same,Ratio,Nucleic Acid [15],2.24
same,Drug uptake,Pancreas [16],0.71 % ID/g
same,Drug uptake,Muscle tissue [17],0.52 % ID/g
same,Drug uptake,Mus musculus [18],9.54 % ID/g
same,Drug uptake,Brain [19],0.41 % ID/g
same,Drug uptake,Zone of skin [20],2.37 % ID/g
same,Drug uptake,Pancreas [21],3.58 % ID/g
same,Drug uptake,Spleen [22],2.88 % ID/g
same,Drug uptake,Stomach [23],5.03 % ID/g
same,Drug uptake,Brain [24],1.56 % ID/g
same,Ratio,Nucleic Acid [25],20.44
same,Drug uptake,Liver [26],4.47 % ID/g
same,Drug uptake,[27],7.94 % ID/g
same,Ratio,Nucleic Acid [28],10.49
same,Drug uptake,Mus musculus [29],0.92 % ID/g
same,Ratio,Nucleic Acid [30],7.26
same,Drug uptake,Muscle tissue [31],1.11 % ID/g
same,Drug uptake,Zone of skin [32],0.71 % ID/g
same,Drug uptake,Mus musculus [33],1.52 % ID/g
same,Drug uptake,Heart [34],0.4 % ID/g
same,Ratio,Nucleic Acid [35],6.23
same,Drug uptake,[36],8.47 % ID/g
same,Drug uptake,Kidney [37],5.63 % ID/g
same,Drug uptake,[38],7.54 % ID/g
same,Ratio,Nucleic Acid [39],11.24
same,Drug uptake,Mus musculus [40],34 % ID/g
same,Drug uptake,Bone [41],3.48 % ID/g
CCN(CC)CCNC(=O)c1ccc([18F])cc1,Drug uptake,Mus musculus [8],5.94 % ID/g
